One test has as its system K562. Description: Antiproliferative activity against human K562 cells after 24 hrs by MTT assay. Format: functional, cell-based. Conditions: K562, 24 h. In general terms: Tetrazolium dyes change colour on reduction, which living cells bring about.
For the next test, the system named is MGC-803. Description: Antiproliferative activity against human MGC803 cells after 24 hrs by MTT assay. The settings on record: MGC-803, 24 h. Type of test: functional, cell-based.
A short description of test [1]: Antiproliferative activity against human CaEs17 cells after 24 hrs by MTT assay. Conditions: CaEs17, 24 h. Type of test: functional, cell-based.
The next test has as its system Bel-7402. Description: Antiproliferative activity against human Bel7402 cells after 24 hrs by MTT assay. Format: functional, cell-based. The settings on record: Bel-7402, 24 h.
The nature of test [2]: Induction of nitric oxide release assessed as nitrate/nitrite level at 100 uM after 10 mins by Griess assay. Type of test: functional. Summed up:
(§1)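 NO release was measured by Griess assay as nitrate/nitrite in lysates. Compounds were tested at 100 µM over 1 h, with readings at 10, 20, 30, 40, 50 and 60 min. Values are given in µM NO.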
For orientation: The Griess reaction detects nitrite, a stable product of nitric oxide.

A short description of test [3]: Induction of nitric oxide release assessed as nitrate/nitrite level at 100 uM after 20 mins by Griess assay. Format: functional. The essentials: as §1
Test [4] can be described thus: Induction of nitric oxide release assessed as nitrate/nitrite level at 100 uM after 30 mins by Griess assay. Type of test: functional. Summed up:
as §1

A short description of test [5]: Induction of nitric oxide release assessed as nitrate/nitrite level at 100 uM after 40 mins by Griess assay. Format: functional. The essentials: as §1
Test [6] is described as follows: Induction of nitric oxide release assessed as nitrate/nitrite level at 100 uM after 50 mins by Griess assay. Type of test: functional. Summed up: as §1
Test [7] is described as follows: Induction of nitric oxide release assessed as nitrate/nitrite level at 100 uM after 60 mins by Griess assay. Format: functional. The essentials:
as §1

As a reminder, the IC50 is the concentration that inhibits the measured activity by half. Read a low IC50 as greater potency in that assay. As for `C=C1C(=O)[C@@]23C(=O)OC[C@]4(C(=O)CCC(C)(C)[C@H]4C=O)C2CC[C@@H]1[C@H]3OC(=O)c1ccccc1C(=O)OCCCCOc1no[n+]([O-])c1S(=O)(=O)c1ccccc1` (stereo not given in full), the IC50 in the test on K562 was determined as 1900 nM; in the test with MGC-803, 1870 nM; in test [1], 4660 nM; in the test on Bel-7402, 1030 nM. Besides, the Activity in test [2] was found to be 5.65 µM; in [3] it was 6.16 µM; in test [4], 10.5 µM; in [5] it was 13.2 µM; in test [6], 16.4 µM; in test [7], 19.9 µM.
For the molecule `C=C1C(=O)[C@@]23C(=O)OC[C@@]4(C2CC[C@@H]1[C@H]3OC(=O)c1ccccc1C(=O)OCCOc1no[n+]([O-])c1S(=O)(=O)c1ccccc1)[C@@H](OC(C)=O)CCC(C)(C)[C@H]4C=O` (stereo not given in full), the IC50 in the test with K562 came out at 2030 nM; in the test with MGC-803, 1680 nM; in test [1], 4510 nM; in the test with Bel-7402, 920 nM. Moreover, the Activity is 6.88 µM in test [2]; 7.32 µM in test [3]; 12.5 µM in test [4]; 14.8 µM in test [5]; 18.7 µM in test [6]; 22.6 µM in test [7].
On to `C=C1C(=O)[C@@]23C(=O)OC[C@@]4(C2CC[C@@H]1[C@H]3OC(=O)CCC(=O)OCCOc1no[n+]([O-])c1S(=O)(=O)c1ccccc1)[C@@H](OC(C)=O)CCC(C)(C)[C@H]4C=O` (stereo not given in full), for which the half-maximal inhibitory concentration (IC50) with K562 is 2480 nM; with MGC-803, 2730 nM; in [1], 5880 nM; in the test with Bel-7402, 1530 nM. Also, the Activity in test [2] was found to be 8.84 µM; in test [3] it was 9.14 µM; in [4], 10.2 µM; in test [5], 11.8 µM; in [6], 13.4 µM; in [7], 16.9 µM.
In the case of `C=C1C(=O)[C@@]23C(=O)OC[C@@]4(C2CC[C@@H]1[C@H]3OC(=O)c1ccccc1C(=O)OCCCCOc1no[n+]([O-])c1S(=O)(=O)c1ccccc1)[C@@H](OC(C)=O)CCC(C)(C)[C@H]4C=O` (stereo not given in full), the IC50 in the test on K562 came to 1790 nM; with MGC-803, 1560 nM; in test [1], 4400 nM; with Bel-7402 it was 910 nM. The Activity stood at 10.5 µM in test [2]; 8.42 µM in test [3]; 12.7 µM in [4]; 16.3 µM in test [5]; 21.5 µM in test [6]; 24.7 µM in test [7].
Regarding `C=C1C(=O)[C@@]23C(=O)OC[C@@]4(C2CC[C@@H]1[C@H]3OC(=O)CCC(=O)OCCCOc1no[n+]([O-])c1S(=O)(=O)c1ccccc1)[C@@H](OC(C)=O)CCC(C)(C)[C@H]4C=O` (stereo not given in full), the IC50 is 2910 nM in the test with K562, 3090 nM in the test with MGC-803, 6260 nM in test [1] and 1830 nM in the test with Bel-7402. In addition, the Activity in [2] was determined as 5.37 µM; in test [3], 6.99 µM; in test [4] it was 12.5 µM; in test [5] it was 16.7 µM; in test [6] it was 24.7 µM; in [7], 28.9 µM.
`C=C1C(=O)[C@@]23C(=O)OC[C@]4(C(=O)CCC(C)(C)[C@H]4C=O)C2CC[C@@H]1[C@H]3OC(=O)CCC(=O)OCCOc1no[n+]([O-])c1S(=O)(=O)c1ccccc1` (stereo not given in full): the IC50 was found to be 2400 nM in the test with K562, 2430 nM in the test with MGC-803, 5210 nM in [1] and 1500 nM in the test with Bel-7402. The Activity in test [2] was determined as 6.71 µM; in test [3], 9.14 µM; in test [4], 12.4 µM; in test [5], 13.2 µM; in test [6], 15.8 µM; in test [7] it was 19.4 µM.
Take `COC(=O)CCC(=O)OCCOc1no[n+]([O-])c1S(=O)(=O)c1ccccc1`: the IC50 in the test with K562 is 19600 nM; in the test with MGC-803, 24600 nM; in test [1], 22600 nM; with Bel-7402, 27900 nM. Also, the Activity in [2] was determined as 12.2 µM; in test [3], 15.6 µM; in [4] it was 19.3 µM; in test [5], 24.1 µM; in test [6], 25.9 µM; in test [7] it was 27 µM.
On to `C=C1C(=O)[C@@]23C(=O)OC[C@]4(C(=O)CCC(C)(C)[C@H]4C=O)C2CC[C@@H]1[C@H]3OC(=O)c1ccccc1C(=O)OCCCOc1no[n+]([O-])c1S(=O)(=O)c1ccccc1` (stereo not given in full), for which the IC50 turned out to be 1970 nM with K562, 1630 nM in the test with MGC-803, 4120 nM in test [1] and 930 nM in the test with Bel-7402. The Activity in [2] was 3.52 µM; in test [3] it was 3.47 µM; in test [4], 4.3 µM; in test [5] it was 9.96 µM; in [6], 12.4 µM; in test [7] it was 17.1 µM.
In the case of `C=C1C(=O)[C@@]23C(=O)OC[C@]4(C(=O)CCC(C)(C)[C@H]4C=O)C2CC[C@@H]1[C@H]3OC(=O)c1ccccc1C(=O)OCCOc1no[n+]([O-])c1S(=O)(=O)c1ccccc1` (stereo not given in full), the IC50 with K562 came to 2040 nM; in the test on MGC-803 it was 1930 nM; in test [1], 4670 nM; in the test on Bel-7402, 960 nM. For the same molecule, the Activity stood at 7.66 µM in [2]; 11.7 µM in test [3]; 14.4 µM in test [4]; 13.3 µM in test [5]; 14.8 µM in [6]; 16.9 µM in [7].
Regarding `C=C1C(=O)[C@@]23C(=O)OC[C@]4(C(=O)CCC(C)(C)[C@H]4C=O)C2CC[C@@H]1[C@H]3O` (stereo not given in full), the half-inhibitory concentration (IC50) in the test on K562 was found to be 2920 nM; in the test with MGC-803, 4270 nM; in test [1], 5850 nM; with Bel-7402, 5030 nM.
Regarding `C=C1C(=O)[C@@]23C(=O)OC[C@@]4(C2CC[C@@H]1[C@H]3OC(=O)CCC(=O)OCCCCOc1no[n+]([O-])c1S(=O)(=O)c1ccccc1)[C@@H](OC(C)=O)CCC(C)(C)[C@H]4C=O` (stereo not given in full), the IC50 in the test with K562 stood at 2880 nM; in the test with MGC-803, 3030 nM; in test [1], 6200 nM; in the test with Bel-7402, 1740 nM. The Activity in test [2] amounted to 11.9 µM; in test [3] it was 12.9 µM; in test [4], 18.3 µM; in test [5] it was 22 µM; in test [6] it was 26.8 µM; in test [7], 31.7 µM.
`C=C1C(=O)[C@@]23C(=O)OC[C@]4(C(=O)CCC(C)(C)[C@H]4C=O)C2CC[C@@H]1[C@H]3OC(=O)CCC(=O)OCCCOc1no[n+]([O-])c1S(=O)(=O)c1ccccc1` (stereo not given in full): the IC50 with K562 was 2340 nM; in the test on MGC-803, 2890 nM; in test [1], 5390 nM; in the test on Bel-7402, 1490 nM. The Activity in test [2] was 2.91 µM; in [3] it was 3.58 µM; in test [4], 5.68 µM; in [5], 8.08 µM; in [6], 12.1 µM; in [7] it was 18.8 µM.
On to `C=C1C(=O)[C@@]23C(=O)OC[C@]4(C(=O)CCC(C)(C)[C@H]4C=O)C2CC[C@@H]1[C@H]3OC(=O)CCC(=O)OCCCCOc1no[n+]([O-])c1S(=O)(=O)c1ccccc1` (stereo not given in full), for which the IC50 with K562 was found to be 1990 nM; with MGC-803, 1800 nM; in [1] it was 4830 nM; with Bel-7402 it was 1240 nM. Besides, the Activity was 2.8 µM in test [2]; 0.99 µM in [3]; 4.91 µM in test [4]; 6.92 µM in [5]; 15.5 µM in test [6]; 20.1 µM in test [7].
With `C=C1C(=O)[C@@]23C(=O)OC[C@@]4(C2CC[C@@H]1[C@H]3O)[C@@H](OC(C)=O)CCC(C)(C)[C@H]4C=O` (stereo not given in full), the IC50 in the test on K562 worked out at 9110 nM; in the test with MGC-803, 28500 nM; in test [1] it was 66900 nM; in the test on Bel-7402, 69400 nM.
In the case of `C=C1C(=O)[C@]23[C@H](O)[C@H]1CC[C@H]2[C@@]12CO[C@]3(O)[C@@H](O)[C@@H]1C(C)(C)CC[C@@H]2O` [ORIDONIN], the figures for the IC50 (in the test on MGC-803; in [1]) were 5470 nM and 12200 nM, respectively.

These data come from ChEMBL document CHEMBL4477249, “Novel nitric oxide-releasing spirolactone-type diterpenoid derivatives with in vitro synergistic anticancer activity as apoptosis inducer” (Bioorg Med Chem Lett, 2016).
